Test results published in ChEMBL document CHEMBL1221233, “4''-O-(omega-Quinolylamino-alkylamino)propionyl derivatives of selected macrolides with the activity against the key erythromycin resistant respiratory pathogens” (2010).
In brackets after ≈: the same amount, converted by molar mass.

Columns and labels:
Type in all cases: functional
[1] = test system: Haemophilus influenzae; assay: Antibacterial activity against Haemophilus influenzae ATCC 49247 by broth microdilution method
Procedure, shortened: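 MIC by broth microdilution following CLSI guidelines, expressed in units of lg/mL. Twofold dilutions prepared in 96-well plates. H. influenzae grown on Mueller-Hinton chocolate agar before testing.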

[2] = test system: Streptococcus pyogenes; assay: Antibacterial activity against constitutive MLS resistance sStreptococcus pyogenes 166 GR-Micro by broth microdilution method
Procedure, shortened: (§1)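 MIC by CLSI broth microdilution. In the streptococcal medium, 5% horse serum replaced lysed blood. Compounds were tested as two-fold serial dilutions. Strains were first grown on Columbia agar with 5% sheep blood. The MIC was read as the lowest concentration inhibiting growth.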

[3] = test system: Staphylococcus aureus; assay: Antibacterial activity against efflux-mediated macrolide-resistance Staphylococcus aureus PK1 by broth microdilution method
Procedure, shortened: (§2)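 Staphylococci were grown on Mueller-Hinton agar and then tested by CLSI-guideline broth microdilution against two-fold serial dilutions of compound. The result was recorded as the minimum inhibitory concentration.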

[4] = test system: Streptococcus pneumoniae; assay: Antibacterial activity against efflux-mediated macrolide-resistance Streptococcus pneumoniae Ci137 by broth microdilution method; procedure, shortened: as §1
[5] = test system: Streptococcus pyogenes; assay: Antibacterial activity against efflux-mediated macrolide-resistance Streptococcus pyogenes 2 Finland by broth microdilution method; procedure, shortened: as §1
[6] = test system: Staphylococcus aureus; assay: Antibacterial activity against inducible resistance to macrolide, licosamide and streptogramin Staphylococcus aureus 90256 by broth microdilution method; procedure, shortened: as §2
[7] = test system: Streptococcus pneumoniae; assay: Antibacterial activity against inducible resistance to macrolide and constitutive resistance to lincosamide Streptococcus pneumoniae 134 GR M by broth microdilution method; procedure, shortened: as §1
[8] = test system: Streptococcus pneumoniae; assay: Antibacterial activity against constitutive MLS resistance Streptococcus pneumoniae 58 by broth microdilution method; procedure, shortened: as §1

SMILES | MIC [1] [µg/mL] | MIC [2] [µg/mL] | MIC [3] [µg/mL] | MIC [4] [µg/mL] | MIC [5] [µg/mL] | MIC [6] [µg/mL] | MIC [7] [µg/mL] | MIC [8] [µg/mL]
CC[C@H]1OC(=O)[C@H](C)[C@@H](O[C@H]2C[C@@](C)(OC)[C@@H](O)[C@H](C)O2)[C@H](C)[C@@H](O[C@@H]2O[C@H](C)C[C@H](N(C)C)[C@H]2O)[C@](C)(O)C[C@@H](C)CN(C)[C@H](C)[C@@H](O)[C@]1(C)O [AZITHROMYCIN] | 1 (≈ 1.34 µM) | > 64 | > 64 | 8 (≈ 10.7 µM) | 8 (≈ 10.7 µM) | > 64 | > 64 | > 64
CC[C@H]1OC(=O)[C@H](C)[C@@H](O[C@H]2C[C@@](C)(OC)[C@@H](O)[C@H](C)O2)[C@H](C)[C@@H](O[C@@H]2O[C@H](C)C[C@H](N(C)C)[C@H]2O)[C@](C)(OC)C[C@@H](C)C(=O)[C@H](C)[C@@H](O)[C@]1(C)O [CLARITHROMYCIN] | 8 (≈ 10.7 µM) | > 16 | > 64 | 4 (≈ 5.35 µM) | 4 (≈ 5.35 µM) | > 64 | > 64 | > 16
CC[C@H]1OC(=O)[C@H](C)C(=O)[C@H](C)[C@@H](O[C@@H]2O[C@H](C)C[C@H](N(C)C)[C@H]2O)[C@](C)(OC)C[C@@H](C)C(=O)[C@H](C)[C@H]2N(CCCCn3cnc(-c4cccnc4)c3)C(=O)O[C@]12C [TELITHROMYCIN] | 2 (≈ 2.46 µM) | 16 (≈ 19.7 µM) | ≤ 0.125 | 0.25 (≈ 0.308 µM) | 0.5 (≈ 0.616 µM) | ≤ 0.125 | 0.25 (≈ 0.308 µM) | 0.25 (≈ 0.308 µM)
